# Wee1 stabilizer = Wee1 degradation inhibitors, primary screen, cell-based, HeLa, Wee1K328M-luciferase, luminescence; reporter increase, % at 5 µM; actives 1.2% (n = 220,000); Wee1-like protein kinase (Homo sapiens), P30291; AID 1321, 2008; HeLa Luc-Wee1K328M stability; 100% = proteasome inhibitor MG132 effect;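 active = activation above the mean of all tested compounds plus 3 SD, set per screening run, cut at about 8.8% in these data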;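 also: cells exposed to compound for 20 h before luminescence read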
# Mdm2 ligase inh = MDM2-luciferase reporter signal enhancers, primary screen, MDM2 E3 ligase inhibitor project, cell-based, luminescence, 1536-well; cell-based MDM2 ubiquitination luciferase reporter, 2 h; 0 = plate control, 100 = twice control, blank-subtracted; signal enhancement, % at 5 µM; actives 0.11% (n = 210,000); AID 1230, 2008;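 active = signal enhancement of 30% or more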;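 also: luminescence tracks abundance of the self-degrading MDM2-luciferase fusion protein; higher signal means inhibition of MDM2 E3 ligase activity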
#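 Assay system: stable mammalian line carrying autodegrading MDM2–luciferase fusion reporter; Input: 2000 cells in each well; Compound dosing: single-point 5 µM; Schedule: 2 h compound exposure at 37 °C; Signal: SteadyLite luciferase luminescence after 15 min room-temperature reagent incubation; Evaluation: % luminescence enhancement versus blank-corrected plate control mean; Benchmarks: plate controls and plate blanks.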
# 14-3-3 Bad PPI = inhibitors of 14-3-3 zeta/Bad binding, primary screen, biochemical, TR-FRET, bovine 14-3-3 zeta. 14-3-3 protein zeta/delta (Bos taurus), P63103. TR-FRET 14-3-3zeta/Dy647-pBad peptide displacement, 1 h. inhibition, % at 21.7 µM. actives 0.71% (n = 220,000). AID 781, 2007;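 active = inhibition above about 70%, limit read from the data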
# Target sequence (P63103 whole entry, looked up): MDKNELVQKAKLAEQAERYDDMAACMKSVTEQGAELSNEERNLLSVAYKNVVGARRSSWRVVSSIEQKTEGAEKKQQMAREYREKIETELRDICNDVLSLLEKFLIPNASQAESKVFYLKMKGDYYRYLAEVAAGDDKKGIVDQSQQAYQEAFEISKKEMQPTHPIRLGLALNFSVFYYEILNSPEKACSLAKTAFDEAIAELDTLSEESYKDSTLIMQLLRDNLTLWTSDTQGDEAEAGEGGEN
# TbHK1 inh = Trypanosoma brucei hexokinase 1 inhibitors, primary screen, biochemical, G6PDH-coupled NADH absorbance, MLSCN library; hexokinase 1 [Trypanosoma brucei]; recombinant TbHK1, G6PDH-coupled NADH A340; inhibition, % at 10 µM; actives 0.11% (n = 220,000);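 active = inhibition of 50% or more in the single-dose primary screen; inactive = inhibition below 50%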
# Hck Nef HTS = inhibitors of Nef-activated human Hck kinase, primary screen, biochemical, Z-Lyte FRET, 384-well, Hck-YEEI; Tyrosine-protein kinase HCK (Homo sapiens), P08631; Recombinant Hck-YEEI plus Nef, Z-Lyte FRET kinase assay; inhibition, % at 20 µM; actives 0.68% (n = 220,000);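 active = Hck-Nef kinase inhibition above about 50%, limit read from the data; inactive = inhibition below that limit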
# Wee1 stab conf = Wee1 degradation inhibitors, confirmation, cell-based, HeLa, Wee1K328M-luciferase, luminescence, triplicate. actives 4% (n = 1,100). shares compounds with Wee1 stabilizer. HeLa Luc-Wee1K328M degradation; vehicle 0%, proteasome-blocked wells 100%. activation, % at 5 µM; in the data active = activation above about 8.9%
# Hits are given with their value; i = inactive; nt = no result given. Hits are enriched below; roughly 2.7% of the tested compounds scored in any of these assays.
SMILES,Wee1 stabilizer,Mdm2 ligase inh,14-3-3 Bad PPI,TbHK1 inh,Hck Nef HTS,Wee1 stab conf
Cc1ccccc1C(=O)NNC(=S)NC(=O)COc1ccccc1,i,i,i,i,i,nt
O=C(CSc1ccsc1[N+](=O)[O-])NCc1ccccc1,i,i,i,i,i,nt
COc1cc(C(C)=O)ccc1OC(=O)c1cc2cccc(OC)c2oc1=O,53,i,i,i,i,i
CCOc1cc(-c2nc(-c3ccccc3OC)no2)cc(OCC)c1OCC,14,i,nt,i,i,i
Cc1cccc(C(=O)NC2=NCCS2)c1,33,i,i,i,76,i
CCOC(=O)c1ccc(NC(=S)N(CCCN2CCCC(C)C2)Cc2ccco2)cc1 (stereo not given),i,i,i,i,i,nt
N/C(Cc1cccs1)=N\OC(=O)COc1ccccc1,i,i,i,i,i,nt
O=C(NCCN1CCOCC1)c1ccncc1,11.7,i,i,i,i,i
CC(=O)c1ccc(N=Nc2ccc(C)cc2)cc1,24,i,i,i,i,i
Cc1cc(O)c(-c2cc(C(=O)Nc3cccnc3)[nH]n2)cc1C,18,i,i,i,i,i
Cc1cc(C)n(-c2nnc(NCc3ccc(Cl)cc3)nn2)n1,i,i,i,i,i,nt
Cc1nc2ccccn2c1-c1csc(Nc2cccc(O)c2)n1,13,i,i,i,i,11
CCC(=O)Nc1ccc(-c2nc3ccccc3c(=O)o2)cc1,13,i,i,i,i,i
COc1ccc2nc(NC(C)=O)sc2c1,i,i,i,i,i,nt
Cc1cc(C)nc(N2CCCC(C(=O)Nc3nc4ccc(S(C)(=O)=O)cc4s3)C2)n1 (stereo not given),11,i,i,i,i,i
COc1ccc2ccc(=O)oc2c1,i,nt,i,i,i,nt
CN(C)C(=S)SCC(=O)Nc1ccc(Cl)cc1Cl,i,i,i,i,i,nt
O=S(=O)(c1ccc(F)cc1)N1CCC(N2CCN(c3ccccc3)CC2)CC1,i,nt,nt,i,i,nt
O=c1[nH][nH]c2ccccc2c1=O,14.3,i,i,i,i,i
NC(N)=NS(=O)(=O)c1ccc(N)cc1,11,nt,i,i,i,i
Cn1c(CNc2ccc(Cl)cc2)nc2ccccc21,13,i,i,i,i,i
Cc1ccc(NC(=O)C(Cc2ccccc2)n2cccc2)cc1 (stereo not given),i,i,i,i,i,nt
CC(=O)Nc1ccc(C(=O)OCC(=O)NC2CCCCCCC2)cc1,i,i,i,i,i,nt
O=C(NCCO)C(F)(F)C(F)(F)C(F)(F)OC(F)(C(=O)NCCO)C(F)(F)F (stereo not given),12.1,i,i,i,i,i
Cc1ccsc1/C=N/Nc1nc2ccccc2s1,14.1,i,i,i,i,i
SMILES,Wee1 stabilizer,Mdm2 ligase inh,14-3-3 Bad PPI,TbHK1 inh,Hck Nef HTS,Wee1 stab conf
O=C(NCCN1C(=O)S/C(=C\c2cccnc2)C1=O)C1=NN(c2ccccc2)C(=O)CC1,i,i,i,i,i,nt
Cn1ccnc1SCC(=O)Nc1nc2ccccc2s1,14,i,i,i,i,i
Cc1cc(C(=O)CSc2nc3ccccc3o2)c(C)n1CC1CCCO1 (stereo not given),11,i,i,i,i,i
O=C(Cc1ccccc1Cl)Nc1cccnc1,i,i,i,i,i,nt
CC1CCOC(c2coc3ccccc3c2=O)O1 (stereo not given),i,i,i,i,i,nt
S=c1[nH]nc(C2CCCCC2)n1/N=C/c1cccs1,i,i,i,i,i,nt
O=C(NNC(=O)c1ccccc1O)c1ccco1,i,i,i,i,i,nt
CCOC(=O)CC(NC(=O)c1ccc(C)cc1)c1ccc(C)cc1 (stereo not given),14,i,i,i,i,i
O=C(NCCC1=CCCCC1)C(=O)NCCc1ccc(Cl)cc1,i,i,i,i,i,nt
CCOC(=O)c1ccc2ncc(C(=O)OCC)c(NCCN(C)C)c2c1,21,nt,nt,i,i,i
Cc1csc2c(=O)sc(NC(=O)c3ccco3)nc12,i,i,i,i,i,nt
CC(C)OCCCNC(=O)Nc1cccc2ccccc12,13,i,i,i,i,i
Cc1ccc(C)c(S(=O)(=O)N2CCN(CC(=O)Nc3sccc3C#N)CC2)c1,14,i,i,i,i,i
Cc1ccc(S(=O)(=O)c2cc3c(=O)n4ccccc4nc3n(CC3CCCO3)c2=N)cc1 (stereo not given),i,nt,nt,i,i,nt
O=C(CC(=O)c1ccccc1O)c1cccc(F)c1,10.9,i,i,i,i,i
O=c1[nH]c2ccccc2nc1/C=C/c1ccc(O)cc1,11,i,i,i,i,i
CN(Cc1nccn1C)C(=O)CC1C(=O)NCCN1Cc1cccc(Oc2ccccc2)c1 (stereo not given),12,i,i,i,i,i
Cc1snc(S(=O)(=O)/C(C#N)=N/Nc2ccc(C(F)(F)F)cc2)c1C#N,i,i,i,i,i,nt
COc1cc(/C=C/c2cc(OC(C)=O)c3ccccc3n2)c(OC(C)=O)c([N+](=O)[O-])c1,i,i,i,i,i,nt
Cc1cc(N2CCN(C(=O)c3ccco3)CC2)n2nc(C)c(-c3ccccc3)c2n1,i,i,i,i,i,nt
CC1(C)Cc2nc3sc4c(SCC(=O)NCc5ccccc5)ncnc4c3cc2CO1,13,i,i,i,i,i
Cc1cc(-n2nnc3ccccc32)nc2ccccc12,13,i,i,i,i,i
O=C(CSc1nnc(-c2ccncc2)o1)N1CCCCCC1,13,i,i,i,i,i
CCN(CC)c1ccc(/C=N/NC(=O)c2cnccn2)cc1,15,i,i,i,i,19
Cc1cccc(C(=O)N[C@H](C(=O)Nc2nc3ccccc3[nH]2)C(C)C)c1,i,i,i,i,i,nt
COc1ccc(N2CCN(C(=O)CNS(=O)(=O)c3ccc(C)cc3)CC2)cc1,i,i,i,i,i,nt
